# According to the EternaBench riboswitch data:
# Tested on: MS2 coat protein
# Test: apparent Kd, MS2 coat protein; higher = weaker binding; RNA-MaP array; FMN 200 µM where present
# Outline: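 The apparent Kd is the median of filtered binding-curve fits, one per cluster, to green signal normalised to red-channel RNA signal and control-cluster median Fmax. The clusters were on Illumina sequencing chips, and stalled E. coli RNA polymerase had transcribed the designs on them. Titration used SNAP-549-labelled MS2 coat protein from 0.7 or 1.5 nM, doubling to 3 µM, without and then with constant ligand, in 100 mM Tris-HCl pH 7.5, 80 mM KCl, 4 mM MgCl2, BSA, DTT, yeast tRNA and Tween-20.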
# [1] = designed as: OFF switch for flavin mononucleotide, no ligand
# [2] = ligand present: flavin mononucleotide, designed as: OFF switch for flavin mononucleotide
# [3] = designed as: ON switch for flavin mononucleotide, no ligand
# [4] = ligand present: flavin mononucleotide, designed as: ON switch for flavin mononucleotide
Sequence,apparent Kd [1] [µM],apparent Kd [2] [µM],apparent Kd [3] [µM],apparent Kd [4] [µM]
GGUACUCAAAGAGUACCAAUAUGAACAUGAGGAUCACCCAUGUAGGAUAUGCUACUCAAAGAGUAGCAGAAGGACAUGUGUCUA,0.0167,0.0755,,
AUAGUGCCCGAGAAGGACGUACCACAUGUUGAUCACCGAUAUAAGGAACGUAGGAUAUUGGACAUGAGGAUCACCCAUGUGGAU,,,0.0875,0.162
AAAGGACGAUUAGGAUAUUCGGUUCAAGGUAAAGAAGAAGGAAUCGUUCCAUACUUAACAUGAGGAUCACCCAUGUGGGUCUAG,0.0349,0.0295,,
UUAAUUAAUUAAUUGCAGUUUACAUGAGGAUCACCCAUGUAUAAGGAUAUCGUCAGGAAUACUGACGAGAAGGUAUACAUCUGC,0.019,0.0318,,
UUUAACUGCUAGAAGGGUGACAUGAGGAUCACCCAUGUGCUAGGCGUGCAUAAGCACCCUUAGCCACAGGAUAUAGUAGUUGAC,,,0.112,0.0645
CUGCGGUAGGAGAAGGACGGCGGGUUCUUUUCGUACAUGAGGAUCACCCAUGUAGGAUAUCCUACCUCAGGCGGCCUACUACAG,0.00589,0.00742,,
GGUACCAACACAGGAUAUGCAAUCCUUUGGGUUGCAGAAGGGUGAAACAUGAGGAUCACCCAUGUGGUGCCAGGGCGUGAGCCC,,,1.29,0.104
GUUAAGGUAGGAUAUACGAUAAUAUAGGGUAGAUAUAUAACACAUGAGGAUCACCCAUGUAGAAGGACCAAGUG,0.0415,0.17,,
UGAUCGAAAGAUCAUAGAUUCUGCUAGGAUAUGCAGAAGUUUCAAUUUACAUGAGGAUCACCCAUGUAGAAGGAGUAGAGUCUA,0.00548,0.00598,,
UGAAAUCAUGUAGGAUAUGCAUGGCGAAGCUACGCAGAAGGACAUGAGGAUCACCCAUGUUAUAGCUACCCAAUUCGGUGGCAA,0.0563,0.152,,
UGAAACUACGAGAAGGACAUGUGGUCCUUCAGUUACAUGAGGAUCACCCAUGUAGGAUAUCGUAGUUUCAGGAUCGUGAGAUCC,0.0328,0.0117,,
GCCUGCUGGCGAGGAUAUUCUGUGAGGUUCCGGCUCGUGUCUGUUACAUGAGGAUCACCCAUGUGGGAGAAGGUGUCUGUGGCC,0.00615,0.00613,,
UCGAGGUCAGGAUAUACAUGAGGAUCACCCAUGUUGAGAGAAGGUAGGAAAAGAGUAGGUAGAAGGGACGAGAG,0.0337,0.0338,,
GGACGUCACAUUCACAUGAGGAUCACCCAUGUCAAAAGACAUGAGGAUAUGGAUCCUAAUUGGAUCCAGAAGGCAUGGACGUCC,,,1.14,0.0706
CCGUAGUACUGGGAUCCGGGCCUACAUGAGGAUCACCCAUGUCAGGAUAUACGCGAGAUAAAUACGUAGAAGGGACACAGAUGA,0.0197,0.0331,,
UUGGACGUCGUAGGAUAUGUAGUAUAUUCCUACAUGAGGAUCACCCAUGUUGACAUGGAAGAAGGACAGAAGGACGAUGUCCAU,,,0.00654,0.00501
GCCGAGUGAGGAUAUAGCCAGGUUCGAUAAGGUCGAAUCGGCUAGAAGGCACAUGAGGAUCACCCAUGUGGGUA,0.225,0.449,,
UUAUGAGAGCAGGAUAUCUUAUUUUUUUUUUAUAGAGAAGGGCUCACAUGAGGAUCACCCAUGUGGUCCUAGAU,0.0325,0.0525,,
GUAGCAUACCGAGGAUAUCUAUCCCGGAAACGGACAUGAGGAUCACCCAUGUGGCGAAAGCCUUGGGAGAAGGCGGAAUGCUAC,,,0.0467,0.0172
GUUUUCGCGUGAGGAUAUGCUCGCAUUUCAAGAGCAGAAGGUAUGUCUAUAGACAUGAGGAUCACCCAUGUAUUUAUCAUUGAA,,,0.226,0.16
AGAUCACAUGAGGAUCACCCAUGUGAGGAUAUGGACUGAAGAGCUUCGGCUCUUCAGUCCAGAAGGCACUAUGA,0.0273,0.035,,
ACGUGUAAUACAGGAUAUGUAUUGGAUUAAUCAACCAGUUAUUAAGUAACGACAGAAGGGUAUACAUGAGGAUCACCCAUGUUA,0.0243,0.0202,,
GUAAUAAAGAUCCAAUUAUACUACAUGAGGAUCACCCAUGUGCAGGAUAUCGAGAGUUUAUAAUUCGAGAAGGGCAAAUUCAUU,0.073,0.159,,
